GPR7 antag = blocks human GPR7 receptor signaling. inhibition, % at 4.4 µM. GPR7-expressing cells, fluorescence antagonist assay. P48145. actives 1.1% (n = 290,000). AID 1861; in the data active = inhibition above about 16%, passing the limit was not always enough;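 note: cells stimulated with the agonist NPW; 0% = agonist with vehicle and 100% = vehicle without agonist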
Target sequence (P48145 whole entry, looked up): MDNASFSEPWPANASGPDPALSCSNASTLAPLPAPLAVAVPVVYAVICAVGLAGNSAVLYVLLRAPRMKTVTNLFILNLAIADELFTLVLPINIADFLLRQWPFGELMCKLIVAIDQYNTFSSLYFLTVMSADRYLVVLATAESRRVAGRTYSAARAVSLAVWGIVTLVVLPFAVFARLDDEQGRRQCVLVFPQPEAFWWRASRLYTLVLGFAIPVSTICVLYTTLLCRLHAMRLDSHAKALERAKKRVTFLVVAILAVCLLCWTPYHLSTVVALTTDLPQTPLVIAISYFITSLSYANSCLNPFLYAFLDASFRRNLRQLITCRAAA
CHO parental Ca = counter-screen: ATP calcium response change in parental CHO cells; parental CHO-K1, ATP-induced calcium, Fluo-8 fluorescence; inhibition, % at 5.6 µM; actives 0.63% (n = 330,000);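 active = inhibition above that plate's mean sample inhibition plus 3 SD, cut at about 26% in these data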;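 note: 0% = ATP-challenged DMSO wells and 100% = DMSO wells without ATP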
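Test system: untransfected parental CHO cell line; also added: ATP stimulus; dosing: 5.6 µM, single dose; signal: calcium-sensitive Fluo-8 fluorescence; measure: percent inhibition of ATP-evoked calcium rise, normalized to controls; benchmarks: low control ATP plus DMSO, high control DMSO only; replication: one well per compound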
TAAR1 antag = antagonists of human TAAR1 | CHO RD-HGA16 TAAR1, Fluo-8 calcium fluorescence, antagonist | inhibition, % at 3 µM | actives 1.5% (n = 360,000);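 active = inhibition above a per-plate cutoff, the mean inhibition of test compounds on that plate plus 3 SD, cut at about 49% in these data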;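 note: 0% = DMSO plus EC80 beta-PEA response and 100% = DMSO alone without agonist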
Target sequence (Q96RJ0 whole entry, looked up): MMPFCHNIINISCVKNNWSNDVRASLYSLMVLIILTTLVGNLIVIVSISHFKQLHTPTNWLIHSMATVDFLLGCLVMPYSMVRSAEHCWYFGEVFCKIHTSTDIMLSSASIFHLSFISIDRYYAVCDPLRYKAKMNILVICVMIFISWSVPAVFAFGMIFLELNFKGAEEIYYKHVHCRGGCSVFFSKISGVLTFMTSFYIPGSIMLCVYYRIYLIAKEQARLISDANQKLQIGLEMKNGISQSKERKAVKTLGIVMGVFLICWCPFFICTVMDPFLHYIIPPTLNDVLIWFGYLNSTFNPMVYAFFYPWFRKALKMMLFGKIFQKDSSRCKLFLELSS
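Test system: RD-HGA16 CHO cells with stable hTAAR1 and Gα16 / Probe or stimulus: EC80 β-phenethylamine stimulus / Times: seeding 17-24 h prior, 75-min 37 °C, 30-min RT dye loading / Detection: Fluo-8 calcium-sensitive fluorescence / Read-out basis: % inhibition scaled between DMSO and EC80 PEA controls / Repeats: singlicate, one well per test compound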
TAAR1 agonist = agonists of human TAAR1; Q96RJ0; CHO RD-HGA16 TAAR1, Fluo-8 calcium fluorescence; vehicle wells 0%, saturating PEA agonist 100%; activation, % at 3 µM; actives 0.99% (n = 360,000); AID 624467;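 active = activation above the mean activation of all test compounds in the run plus 3 SD, cut at about 38% in these data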
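Test system: RD-HGA16 (CHO) cells co-expressing Gα16 and hTAAR1 / Benchmarks: DMSO vehicle as 0%, PEA at EC100 as 100% / Repeats: no replicates (n 1) / Measure: % activation from peak over basal fluorescence ratio, DMSO-to-PEA scaled / Timing: 17-24 h plating, Fluo-8 75 min 37 °C, 30 min RT / Technique: kinetic Fluo-8 calcium fluorescence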
OX1R antag-1 = OX1R (human) antagonism. O43613. inhibition, % at 6.6 µM. OX1R-expressing cells, FRET antagonist read-out. actives 1.8% (n = 330,000); in the data active = inhibition mostly above about 38%, no sharp cut-off; inactive = mostly below about 40%;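 note: 0% = agonist challenge alone and 100% = reference antagonist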
OX1R antag-2 = human HCRTR1 antagonism. inhibition, % at 5 µM. actives 0.43% (n = 330,000). AID 434989. CHO/OX1R cells, Fluo-8 calcium fluorescence, orexin A. O43613;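 active = inhibition above its plate's threshold, mean inhibition of all tested compounds on the plate plus 3 SD, cut at about 37% in these data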;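 note: 0% = orexin A challenge wells and 100% = SB-334867-A antagonist wells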
Active calls of the source: *; . = not tested or not shown. In the library only some 4.6% were active in any assay of this set; here they are far more common.

SMILES | GPR7 antag | CHO parental Ca | TAAR1 antag | TAAR1 agonist | OX1R antag-1 | OX1R antag-2
CC(CCC(=O)NN)C1CCC2C3CCC4CC(O)CCC4(C)C3CCC12C (stereo unspecified) | . | . | -19 | 5 | . | .
CC(C)n1nnnc1SCC(=O)NC1CCCC1 | 3 | -4 | -4 | 2 | 12 | -12
CCOc1cc(/C=C2\CCCc3c2nc2ccccc2c3C(=O)O)ccc1OC | -8 | 29 | 15 | 59* | 133* | 32
CCOC(=O)C1=CC[C@@H](c2ccccc2)N(S(=O)(=O)c2ccc(C)cc2)[C@@H]1C#N | . | . | 29 | 3 | . | .
CCCCn1nnnc1C(c1cc2ccccc2o1)N1CCN(CC(=O)N2CCCC2)CC1 (stereo unspecified) | . | . | -2 | 3 | . | .
CCOC(=O)C1=C(c2ccccc2)NC(=O)NC1c1ccc(O)c(OCC)c1 (stereo unspecified) | -7 | -6 | -12 | 1 | 14 | -10
O=c1c2ccccc2nc(COc2ccccc2)n1/N=C/c1ccco1 | 3 | -35 | 38 | 9 | 29 | -35
NC(Cc1ccc(C(F)(F)F)cc1)c1csc(Nc2cc(NCc3ccco3)ncn2)n1 (stereo unspecified) | . | . | 29 | 38* | . | .
O=C(COC(=O)CSc1ccccc1)NNC(=O)c1ccc([N+](=O)[O-])cc1 | -8 | -5 | -2 | 0 | 47 | -10
COc1ccc(CCNC(=O)CSc2ccc3ccccc3c2)cc1OC | -7 | -25 | 6 | 0 | 64* | -3
CCc1nnc(NC(=O)c2ccc(Cl)c(S(=O)(=O)N3CCc4ccccc43)c2)s1 | 10 | 13 | 20 | 13 | 60 | -1
Cc1cccc(/C=C/c2onc(C)c2[N+](=O)[O-])n1 | . | -11 | -5 | -1 | 65* | -12
CCc1nc2c(OCc3ccccc3C(=O)OC)cccn2c1N(C)C(=O)CC(C)C | . | . | 1 | 3 | . | .
Cc1c(C(=O)OCC(=O)N(C)Cc2ccccc2)oc2ccccc12 | . | -12 | -21 | 9 | 60* | 26
O=C(O)CSCC(=O)N1CCN(c2ncnc3scc(-c4ccccc4)c23)CC1 | 1 | -5 | 11 | -1 | 4 | -18
CCn1c2ccccc2c2cc(NC(=O)c3cccc([N+](=O)[O-])c3)ccc21 | . | -6 | -10 | 1 | 76* | 17
Cc1cccc(C(=O)OCC(=O)NC(=O)NC2CCCCC2)c1 | . | . | -19 | 1 | . | .
CC(C)NC(=O)C1(C)CN(S(C)(=O)=O)CC(=O)N1CCOc1ccccc1 (stereo unspecified) | . | . | -14 | 0 | . | .
CC1(C)CC(=O)c2c(nc(SCC(=O)Nc3nsc(-c4ccccc4)n3)c(C#N)c2-c2ccccc2)C1 | -9 | 4 | 19 | 3 | 2 | -31
COc1ccccc1NC(=O)CSc1nc2ccccc2c(=O)n1C | 18 | 50* | 31 | 6 | 48* | 21
O=S(=O)(c1ccc(C2CCCCC2)cc1)N1CCCC1 | -10 | 52* | 11 | 7 | 12 | -8
CCc1ccc(S(=O)(=O)NCc2ccc(C(=O)NCCN(Cc3ccccc3)C(C)C)cc2)cc1 | . | . | -4 | 9 | . | .
CN1CCN(NC(=O)c2cc([N+](=O)[O-])cc([N+](=O)[O-])c2)CC1 | -13 | -9 | -12 | 8 | 71* | -4
C#CCN1CC(COCCCC)Oc2cccc(F)c2S1(=O)=O (stereo unspecified) | . | . | 2 | -2 | . | .
Cc1c(C(=O)O)cccc1-c1ccc(/C=N/Nc2ccc(Br)cc2)o1 | 1 | -2 | 59* | 23 | 22 | 6
SMILES | GPR7 antag | CHO parental Ca | TAAR1 antag | TAAR1 agonist | OX1R antag-1 | OX1R antag-2
C[C@H](CO)N1C[C@H](C)[C@@H](CN(C)C(=O)c2ccccn2)Oc2cc(Br)ccc2S1(=O)=O | . | . | -11 | 2 | . | .
CS(=O)(=O)c1ccc(S(=O)(=O)N2CCC(CO)(CCCc3ccccc3)CC2)cc1 | -9 | 6 | 20 | 7 | 24 | -5
O=C(NCc1ccc(F)cc1)C1CCCN1S(=O)(=O)c1cccc2nsnc12 (stereo unspecified) | -3 | -24 | -15 | 7 | 55* | -18
COc1ccc2c(c1O)C(=O)c1ccccc1C2=O | -14 | -3 | . | . | 9 | -2
CCOC(Cn1cc([N+](=O)[O-])c(=O)[nH]c1=O)OCC | . | . | -11 | 1 | . | .
N#Cc1nc(-c2ccc(Cl)cc2)oc1NCc1ccco1 | 0 | 44* | 12 | 1 | 28 | 10
CCCCCCCCC#Cc1nc(C)ccc1OC | . | 48* | 6 | 6 | 10 | 42
CC1CC(C)CN(C(=O)CSc2nc(Cc3cccs3)nc3ccccc23)C1 (stereo unspecified) | -28 | -23 | 50* | 5 | 22 | -5
C#CCNC(=O)C[C@H]1C[C@@]2(C(=O)OC)C(=C[C@H](C(C)(C)C)O[C@@H]2C)N(CCCCCCCC)C1=O | . | . | -76 | -2 | . | .
CC(C)C[C@H](NC(=O)c1ccccc1)C(=O)N1CCC[C@H]1C(=O)NCc1ccccc1 | . | . | -25 | 8 | . | .
Cc1cc(C(=O)OCC(=O)Nc2nc(-c3ccccc3)cs2)c(C)o1 | 8 | -11 | 18 | -2 | 66* | -9
COC(=O)c1ccc(N2CCN(CC(=O)c3ccc(-c4ccccc4)cc3)CC2)c([N+](=O)[O-])c1 | 12 | 6 | -16 | 2 | 24 | -7
Cc1nn(C)c(C)c1CN(Cc1nc(CCC(C)C)no1)C(C)C | 18 | 41* | 17 | 5 | 21 | 34
Cc1cc(/C=N/n2cnnc2)c(C)n1-c1ccc(OCc2ccc(Cl)cc2)cc1 | 11 | 49* | 47 | 15 | 14 | 52*
O=C(O)c1cccc(Nc2cc(Cl)c3nonc3c2[N+](=O)[O-])c1 | 1 | -12 | -23 | 1 | 58* | -6
O=C(COC(=O)c1ccc([N+](=O)[O-])o1)Nc1ccc(Br)cc1F | . | 0 | 16 | -3 | 28* | -7
CCCCCCCCCCCCOC(=O)C[N+](C)(C)C | -12 | -3 | 49* | 38* | 5 | -17
CCN(CC)c1ccc(-c2nn3c(-c4ccccc4OC)nnc3s2)cc1 | 0 | 30* | . | . | 39* | 29
O=C(Oc1ccc(C(=S)N2CCOCC2)cc1)c1ccc(Br)cc1 | 0 | -3 | -3 | 1 | 4 | -8
COc1ccc(C(=O)Nc2ccc(C3CC3(Cl)Cl)cc2)cc1 (stereo unspecified) | -8 | 37* | -10 | 4 | 39 | 10

Bioassay records from PubChem BioAssay.
